Source: PubChem BioAssay (several laboratories)
Pf gamet viab = P. falciparum stage V gametocyte viability inhibition. inhibition, % at 10.9 µM. hit rate 0.065% among 150,000. P. falciparum stage V gametocytes, ATP luminescence, 24 h;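 active means inhibition above the mean plus 3 SD of compounds within the control limits, set per campaign, cut at about 38% in these data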;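 further: 0% = DMSO wells and 100% = medium only without gametocytes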
Biofilm kill mix = mixture kills Candida albicans biofilm cells. hit rate 0.02% among 120,000. inhibition, % at 7.6 µM. C. albicans biofilm persisters + clotrimazole, fluorescence viability; primary screen in compound mixtures of four per well;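 further: compounds exposed to preformed 24 h biofilms for 48 h; 0% = untreated biofilm control and 100% = clotrimazole plus chlorhexidine kill blank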
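Probe or stimulus – Clotrimazole 50 µg/mL co-treatment · System – C. albicans biofilms · Schedule – 24 h biofilm formation, then 48 h compound exposure, 37 °C · Evaluation – percent inhibition of biofilm viability · Technique – 2-h Alamar Blue fluorescence, 535/590 nm excitation/emission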
ROMK mod = modulators of human ROMK potassium channel | P48048 | Tet-inducible ROMK, thallium flux fluorescence; actives lie on both sides | B-score at 10 µM | hit rate 2% among 130,000 | AID 1918;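 active means signal ratio slope over the read window, or its plate-corrected B-score, at least 3 SD from the plate mean, either direction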;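 further: B-score of the F/F0 ratio slope over 7 to 12 s after thallium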
Target sequence (P48048 whole entry, looked up): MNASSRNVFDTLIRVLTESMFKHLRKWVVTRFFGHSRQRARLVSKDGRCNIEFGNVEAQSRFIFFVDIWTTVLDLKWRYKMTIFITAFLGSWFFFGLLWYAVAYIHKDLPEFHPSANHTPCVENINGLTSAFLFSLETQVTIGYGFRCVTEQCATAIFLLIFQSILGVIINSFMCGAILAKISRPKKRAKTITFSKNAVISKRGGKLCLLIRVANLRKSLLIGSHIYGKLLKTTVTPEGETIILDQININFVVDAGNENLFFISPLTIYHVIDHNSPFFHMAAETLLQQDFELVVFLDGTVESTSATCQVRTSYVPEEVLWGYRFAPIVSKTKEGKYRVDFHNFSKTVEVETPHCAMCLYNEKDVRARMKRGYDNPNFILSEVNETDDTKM
ROMK retest = retested hit modulating human ROMK potassium channel; ROMK thallium flux, fluorescence ratio; active compounds read low; shares compounds with ROMK mod; normalized thallium flux (F/F0 slope) at 10 µM; hit rate 54% among 3,000;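 active means Flux at 10 µM at least 3 SD below or above vehicle control mean in one or both replicates; inconclusive means no clear call, values can overlap the other calls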
Numbers without * were called inactive; ? = inconclusive; . = no result shown. Many of the other results were omitted from the sample, so hits are more common in it than they were.

SMILES | Pf gamet viab | Biofilm kill mix | ROMK mod | ROMK retest
CCCCCOC(=O)C1=C(C)NC(=O)NC1c1ccc(OC)cc1 (centres undefined) | -13 | . | . | .
Cc1cc(C)c(NC(=O)c2ccc[n+](Cc3ccc([N+](=O)[O-])cc3)c2)c(C)c1 | 5 | 11 | -2 | .
O=C(N/N=C\c1c(O)ccc2ccccc12)c1ccc(O)cc1 | -16 | . | . | .
COC(=O)c1ccccc1C(=O)N1CCCC(CCC(=O)NCc2ccc(F)c(F)c2)C1 (centres undefined) | 15 | 17 | -0.022 | .
CCOc1cc(/C=N/NC(=O)CSc2nncn2C)ccc1OCc1cccc(C)c1 | 17 | 13 | . | .
CCOC(=O)c1oc2cc(O)c(CC)cc2c(=O)c1-c1cscn1 | -10 | 9 | 0.36 | .
COc1cccc(NC(=O)COC(=O)c2nc(Cl)ccc2Cl)c1 | 12 | 8 | 0.37 | .
O=C(O)c1ccc(S(=O)(=O)N2CCN(c3ccccn3)CC2)cc1 | 14 | . | . | .
O=C(NCCO)c1nc(C(=O)c2ccc(Cl)cc2)c2ccccc2n1 | 20 | . | . | .
CN1CCC(NC(=O)c2cccs2)CC1 | . | . | . | 0.075
N#CCCN(CCC#N)C(=S)NC1CC2C=CC1C2 (centres undefined) | 19 | 3 | . | .
Cn1cccc1/C=C1\SC(=Nc2cccc(O)c2)NC1=O | -3 | 13 | -2.3* | 0.075
COC(=O)c1cc(NC(=O)c2ccc(F)cc2)cc(C(=O)OC)c1 | -12 | 22 | 0.15 | .
Cc1ccc(C(=O)NC(C)C(c2cccs2)N2CCCC2)s1 (centres undefined) | 36 | 17 | -3.6* | 0.072
N#C/C(=C\C1=C(N2CCOCC2)C(=C\c2ccc(Cl)cc2)/CC1)C(=O)Nc1ccccc1F | 15 | 8 | -1.9 | .
O=C(Cn1c(C(=O)NCc2ccco2)cc2sccc21)c1ccccc1 | . | . | . | 0.085
Cc1ccc(-n2ncc3c(=O)n(CC(=O)N4CCN(c5ccccc5)CC4)cnc32)cc1C | . | 14 | -0.37 | .
N#CCC(=O)Nc1ccc(C(=O)OCC(=O)Nc2cccc(C(F)(F)F)c2)cc1 | 21 | 2 | 0.038 | .
O=C(CN1CCN(Cc2ccccc2Cl)C1=O)NC1CCCCCCC1 | -13 | . | -2.6* | 0.057*
O=C(COc1ccc(F)cc1)Nc1ccc(-n2cnnn2)cc1 | -25 | . | . | .
COc1ccc(NC(=O)C(C)Sc2nnc3c4c(nc(-c5ccc(OC)cc5)n23)CC(C)(C)OC4)cc1 (centres undefined) | -4 | 22 | . | .
COC(=O)c1ccc(NC(=O)C2CC(=O)OC2c2ccccc2)cc1 (centres undefined) | -1 | 30 | . | 0.072
O=C(Cc1ccc(-c2ccccc2)cc1)NCc1cccnc1 | -21 | 30 | 3.2* | 0.088
CCCCCCCCn1c2c(c(=N)c3ccccc31)CCC2 | -4 | 28 | -6.6* | 0.039*
CC(C)NC(=O)c1ccc2c(c1)N(CC(=O)Nc1ccccc1F)C(=O)C(C)(C)O2 | 7 | . | . | .
SMILES | Pf gamet viab | Biofilm kill mix | ROMK mod | ROMK retest
COc1cccc(OCCNC(=O)Nc2cc(F)c(F)cc2Cl)c1 | -13 | 15 | -1.1 | .
CCOC(=O)Nc1sc(C)nc1-c1ccccc1 | 18 | . | . | .
COc1ccc(CNC(=O)C[C@H]2C(=O)N(CCc3ccccc3)C[C@@H]2Cc2ccccc2)cc1 | 5 | . | . | .
COc1cccc(CN2CCN(Cc3cc(OC)c(OC)cc3[N+](=O)[O-])CC2)c1 | . | . | -1.8 | .
Cc1ccccc1S(=O)(=O)/N=C(/c1ccccc1)N1CCOCC1 | 1 | 3 | 0.76 | .
Cc1nn(Cc2cccc(C(=O)NN)c2)c(C)c1Cl | 8 | 6 | . | .
N#C/C(=C(/O)c1cc2ccccc2o1)c1nc2ccccc2s1 | -4 | 17 | . | 0.058*
O=C1/C(=C\c2ccncc2)CCc2ccccc21 | -32 | . | . | .
O=c1c2ccccc2c(-c2ccccc2)nn1-c1cc(Cl)cc(Cl)c1 | -10 | 18 | . | 0.077
CCc1cc(/C(Cc2csc(C)n2)=N/O)c(O)cc1O | . | . | -3.3* | 0.067*
COc1cc(/C=C/[N+](=O)[O-])ccc1OCc1cccc(C(=O)O)c1 | . | 4 | -6* | 0.037*
CCCc1c(C)nn(C(=O)/C(C#N)=N/Nc2ccccc2[N+](=O)[O-])c1C | 14 | 3 | 1.6 | .
Cc1cc(NC(=O)c2ccccc2)ccc1NC(=O)Cc1ccccc1 | -1 | . | . | .
O=c1c(Cl)c(N2CCCCC2)cnn1-c1nc2ccccc2[nH]1 | -8 | . | . | .
CCSc1nc2[nH]ncc2c(=O)[nH]1 | -9 | 16 | 0.34 | .
O=C(C1=C[C@H](C2CCCCC2)C[C@H](OCCCCO)O1)N1CCN(Cc2ccccc2)CC1 | 0 | 20 | . | .
COc1ccc(-n2cc(CNCc3cccnc3)c(-c3cccc(F)c3)n2)cc1 | -11 | 22 | -3.2 | .
COC(=O)c1cc(NC(=O)c2cccc(C(F)(F)F)c2)c(=O)oc1C | 5 | 11 | 0.49 | .
O=C(COc1ccc(Cl)cc1Cl)NCc1ccco1 | . | . | -0.55 | .
COc1ccc(-n2nc3c(c2NC(=O)c2ccc(S(=O)(=O)N4CCOCC4)cc2)CS(=O)C3)cc1 (centres undefined) | -4 | 8 | -0.037 | .
